Drawing on PubChem BioAssay AID686939 (The Scripps Research Institute Molecular Screening Center, 2013), this text covers activation for 76 molecules.

Structures are written as SMILES. The campaign covered roughly 3,500 compounds. About 1,400 (40%) were called active. The set was probably picked from earlier hits. These entries were drawn from the full list. Values without a mark were called inactive.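 Rule for the calls: active = activation above the solvent-only control well mean plus 3 SD, averaged across control plates (cut at about 5.2% in these data); inactive = the rest.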

The nature of this test: GAL4-VP16 luciferase reporter activation, counter-screen for SMARCA2 (BRM) activator project, cell-based, pG5luc, luminescence, high throughput (AID 686939). The following applies: HEK293 GAL4-VP16 pG5luc reporter, at 9.1 µM, stronger effect = higher value, scaled: DMSO wells 0%, SAHA wells 100%. In outline: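 Assay system: 293 cells carrying GAL4-VP16 plus UAS-luciferase reporter; input: 2,500 transfected 293 cells per well; incubation: 24 h compound treatment at 37 °C, 15 min detection incubation; measured by: One-Glo luciferase luminescence; read-out: percent activation scaled between DMSO (0%) and SAHA (100%) control medians; benchmarks: DMSO and SAHA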
In the case of `CCC(=O)Nc1ccc2nn(-c3ccc(F)cc3)nc2c1`, the activation was 7.66% (active).

For `Cc1cc(C)c2nc(NC(=O)C3CCCO3)sc2c1` (stereo unspecified), the activation is 7.97% (active).

`Cc1ccnc(Nc2nc3ccccc3s2)n1`: the activation is 3.74%.

As for `Cc1ccsc1C(=O)N/N=C/c1ccc([N+](=O)[O-])cc1`, the activation was 14.2% (active).

Take `COc1ccc(-c2cc3ncccc3cn2)cc1`: the activation is 9.76% (active).

As to `Cn1c2ccc(F)cc2c2nnc(NN)nc21`, the activation is 0.75%.

As for `COc1ccc2nc(/N=C(\N)NC(=O)Nc3ccccc3)nc(C)c2c1`, the activation is -0.04%.

With `COc1ccccc1OCC(=O)O/N=C(\N)c1ccccn1`, the activation is 4.97%.

Regarding `C=CC(=O)OCCOCCOCCOCCOC(=O)C=C`, the activation is 3.33%.

Regarding `O=[N+]([O-])c1ccc2c(c1)Nc1nc3ccccc3nc1N2`, the activation is 10.8% (active).

For `COc1cc(/C=N/NC(=O)c2ccccc2)ccc1OS(=O)(=O)c1ccccc1`, the activation was 0.14%.

For `Cc1ccc(C(=O)NNC(=O)c2cccs2)cc1`, the activation was 6.36% (active).

For `CCCCn1nnnc1C(c1cc2ccccc2o1)N(C)Cc1ccc(Cl)c(Cl)c1` (stereo unspecified), the activation was 1.67%.

In the case of `O=C(Nc1ccc2nccnc2c1)c1ccco1`, the activation is 6.58% (active).

In the case of `Fc1ccc(/C=N/Nc2nc(-c3cccnc3)nc3ccccc23)cc1`, the activation was 8.57% (active).

`CC(=O)Nc1cc(-c2ccc(N3CCN(C)CC3)cc2)cn2c(-c3ccc(F)cc3)cnc12`: the activation was 1.59%.

For the molecule `C1=C(CCNc2ncnc3c2cnn3-c2ccccc2)CCCC1`, the activation was 14.9% (active).

Take `COc1ccc(C(=O)Nc2ccc3c(c2)OCO3)cc1OC`: the activation was 10.2% (active).

Regarding `O=C(NCc1ccccn1)c1cnc2sccn2c1=O`, the activation was 2.95%.

With `CCN(CC)C(=O)c1sc2nc(-c3ccccc3)ccc2c1N`, the activation is 11.2% (active).

Consider `Cc1ccc(C(=O)CSc2ccccc2C(=O)O)cc1`, for which the activation is 6.75% (active).

With `CN(C)c1nc(=Nc2cccc(Cl)c2)ss1`, the activation was 1.47%.

`FC(F)(F)c1cccc(-c2nc3ccccc3n2C(c2ccccc2)c2nc3ccccc3[nH]2)c1` (stereo unspecified): the activation is 4.89%.

Turning to `CC1(C)CC(=O)C=C(NCCCNC2CCCCC2)C1`, the activation is -0.02%.

For the molecule `N#Cc1ccccc1NC(=O)c1cccc(COc2ccc(Cl)cc2Cl)c1`, the activation is 21.9% (active).

Regarding `O=C(Nc1cccc([N+](=O)[O-])c1)c1ccc2c(c1)OCO2`, the activation was 8.02% (active).

Turning to `Cc1ccc(S(=O)(=O)NC(C)C(=O)NCc2ccc(Cl)cc2)cc1` (stereo unspecified), the activation was -0.12%.

With `COc1ccccc1C1=Nc2cccc3cccc(c23)N1`, the activation was 2.12%.

Turning to `O=C(NCC1CCCO1)c1cc2c(s1)CCCC2` (stereo unspecified), the activation was 10.9% (active).

As for `c1ccc2cc3c(NCCN4CCOCC4)ccnc3cc2c1`, the activation was 0.84%.

For `O=C(Nc1cccc([N+](=O)[O-])c1)N1CCc2ccccc2C1`, the activation is 4.55%.

In the case of `CCOc1cc(NC(=S)NCCCOC)c(OCC)cc1NC(=O)c1ccco1`, the activation is -0.82%.

As to `COc1cccc(C(=O)Nc2cc3c(cc2Br)OCCCO3)c1`, the activation was 9.44% (active).

Turning to `Cc1cc(O)c(NC(=O)c2ccc(C)c([N+](=O)[O-])c2)cc1C`, the activation was 7.82% (active).

For `Cc1ccc(C(=O)Nc2nc3ccc(Cl)cc3s2)o1`, the activation is 7.07% (active).

Consider `COc1ccc(-c2cc(-c3ccc(N)cc3)nc(N)c2C#N)cc1OC`, for which the activation was 3.72%.

Take `CCCSC(=S)NC1CCS(=O)(=O)C1` (stereo unspecified): the activation was -1.45%.

As to `COc1c(O)cc2oc(-c3ccc(O)c(O)c3)cc(=O)c2c1O`, the activation was 12.4% (active).

For `CCc1ccc[n+](-c2nc([O-])sc2C=O)c1`, the activation is 0.22%.

Turning to `Cc1ccc(-c2nc3ccc(Br)cn3c2Cc2ccccc2C(F)(F)F)cc1`, the activation is 7.09% (active).

For the molecule `O=C(c1cccs1)C1C(c2ccc(Br)cc2)NC(=S)NC1(O)C(F)(F)F` (stereo unspecified), the activation was 2.08%.

As for `COC(=O)c1ccc(/C=C2/C(=O)Oc3ccccc32)cc1`, the activation is -0.16%.

As to `Cc1ccccc1C1=N/C(=C/c2cccnc2)C(=O)O1`, the activation was 0.55%.

On to `COc1cccc(-c2nc3cc(C)ccc3o2)c1`, for which the activation was 3.74%.

With `CCN(CC)CCNC(=O)c1ccc(NC(=O)c2cc(-c3ccncc3)nc3ccccc23)cc1`, the activation is 1.61%.

Regarding `C=C1C(=O)[C@]23C[C@H]1CCC2[C@@]1(C)C(C[C@@H]3O)[C@](C)(C(=O)O)CC[C@@H]1O` (stereo partly specified), the activation is 1.65%.

With `Cn1cccc1/C=N/NC(=O)c1ccc(OC(F)(F)C(F)F)cc1`, the activation was 3.99%.

Consider `Cc1ccc(NC(=O)c2cc3ccccc3o2)cc1`, for which the activation was 4.91%.

Turning to `NS(=O)(=O)c1ccccc1NC(=O)c1c(O)c2ccccc2[nH]c1=O`, the activation was 14.3% (active).

Take `Cc1ccc(O)c(CNc2nc3ccccc3n2C)c1`: the activation was 1.49%.

Regarding `Cn1cc(/C=C/C(=O)N2CCCC(C(=O)c3ccc(C(F)(F)F)cc3)C2)cn1` (stereo unspecified), the activation was 0.52%.

Consider `O=C1/C(=C\c2ccc([N+](=O)[O-])cc2)CS(=O)(=O)C/C1=C/c1ccc([N+](=O)[O-])cc1`, for which the activation was -4.02%.

As for `CCc1c(C)c2ccc(OC3CCCCC3=O)cc2oc1=O` (stereo unspecified), the activation was 2.57%.

With `Cc1ccc(-c2c(C)n([O-])c3c([n+]2=O)CCC3)cc1`, the activation was -0.96%.

Regarding `O=c1c2c(nc3n1CCCCC3)sc1c(O)cccc12`, the activation is 6.75% (active).

Consider `Cc1nc(N=C(N)N)nc2c(C)cccc12`, for which the activation is 0.25%.

On to `Fc1ccc(CNc2nc3ccccc3n3nnnc23)cc1`, for which the activation was 2.47%.

Turning to `COc1ccc(/C=C/C(=O)Nc2ccc(C34CC5CC(CC(O)(C5)C3)C4)cc2)cc1OC`, the activation is 16.6% (active).

`CCc1ccc(NC2Nc3cc(C)nn3S2)cc1` (stereo unspecified): the activation is 6.27% (active).

For `Cc1ccccc1C#CC1=CC(=O)CC(C)(C)C1`, the activation was 1.83%.

Regarding `O=C(OCC(=O)c1cccs1)C1=COCCO1`, the activation is 7.73% (active).

On to `O=C(C1CCC1)N1CCN(S(=O)(=O)c2ccc([N+](=O)[O-])cc2)CC1`, for which the activation is 0.6%.

With `COC(=O)C1C(=O)c2c([nH]c(C(=O)OCCSC)c2C)CC1C` (stereo unspecified), the activation is 11.8% (active).

Consider `CC(C)c1ccc(NC(=S)NC2CC3C=CC2C3)cc1` (stereo unspecified), for which the activation is 8.15% (active).

Take `Cc1ccc(S(=O)(=O)c2c[nH]c3ccc(Cl)cc3c2=O)cc1`: the activation was -0.72%.

Turning to `COC(=O)c1ccc(NCc2cc(O)ccc2O)cc1`, the activation is 5.14% (active).

Consider `CCCC(=O)N1c2ccc(-c3csc(N)n3)cc2CC1C` (stereo unspecified), for which the activation was 13.6% (active).

For the molecule `COc1ccc(/C=N/NC(=O)c2cc(-c3cccc(C)c3)nc3ccccc23)cc1O`, the activation is 7.74% (active).

Regarding `Cc1nc(-c2nnc(SCC(=O)Nc3cc(C(F)(F)F)cc(C(F)(F)F)c3)n2C)cs1`, the activation was -1.04%.

For `Cn1c(-c2ccc(F)cc2)cc2onc(-c3ccccc3Cl)c2c1=O`, the activation was 9.37% (active).

As to `CCN(CC)C(=O)CSc1nnc(-c2cccc(OC)c2)o1`, the activation is 2.98%.

For the molecule `CC(C)(C)c1ccc(NC(=O)NCc2ccco2)cc1`, the activation was 0.6%.

`Cc1c(NC(=O)CSc2cccc3cccnc23)c(=O)n(-c2ccccc2)n1C`: the activation is -2.03%.

For `CCCn1c(=O)c2ccccc2n2c(SCC(=O)/C(C#N)=C(\C)N)nnc12`, the activation was -0.93%.

Consider `CCCOc1ccc(-c2nc(N)n[nH]2)cc1`, for which the activation is 6.36% (active).

Consider `CCC1CCC/C1=N\NC(=O)c1ccc(Cl)cc1` (stereo unspecified), for which the activation is 0.4%.
